Source: PubChem BioAssay AID617 (SRMLSC, 2007)

Tested on: E. coli BW25113 ΔtolC growth inhibition, OD615
Assay: growth inhibitors of E. coli tolC mutant, dose response, strain BW25113 ΔtolC::kan (AID 617)
Method in brief: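 System: E. coli BW25113 ΔtolC::kan bacteria. Amount: 1:1000 diluted subculture inoculum. Medium: LB broth supplemented with kanamycin at 50 µg/mL. Compound dosing: serial dilution series of compound. Schedule: 20 h exposure at 37 °C. Detection: OD615. Measure: IC50 of bacterial growth inhibition. Benchmarks: chloramphenicol control, 30 µM final.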

Compound | IC50
NC1=NC(c2cn(-c3ccccc3)nc2-c2cccs2)n2c(nc3ccccc32)N1 (stereo not given) | 16.4 µM
O=C(CN1CCN(S(=O)(=O)c2ccc(F)cc2)CC1)Nc1ccc(Cl)c(C(F)(F)F)c1 | 9.07 µM
COc1ccc(-c2[nH]ncc2-c2ccc(Cl)cc2)c(O)c1 | 4.52 µM
Cn1ncc(C#N)c1/N=C/N(Cc1ccccc1)Cc1ccccc1 | 7.5 µM
CCOC(=O)c1sc(NC(=O)c2c(C)nn(Cc3ccccc3)c2C)cc1C | 9.35 µM
CC1=C(C#N)c2nc(N)c(C#N)c(C)c2/C1=C\c1ccccc1 | 3.05 µM
N=c1n(CCN2CCOCC2)c2ccccc2n1CC(=O)c1ccc(Cl)c(Cl)c1 | 27.1 µM
Cn1cccc1C(=O)Nc1nc(-c2ccccn2)cs1 | 2.42 µM
Cc1ccc2cc(C(c3nnnn3C3CCCC3)N(Cc3cccnc3)Cc3ccco3)c(=O)[nH]c2c1 (stereo not given) | 13.7 µM
N=c1c2c(n(Cc3ccc(Cl)cc3Cl)c3c1CCC3)CCCC2 | 6.15 µM
COC(=O)c1sccc1NC(=O)c1cc2c(s1)CCCC2 | 4.95 µM
COc1cccc(-c2cc(C(F)(F)F)nc(N3CCOCC3)n2)c1 | 16.5 µM
COc1cccc(-c2csc(N3CCN(C(=O)C4CCCCC4)CC3)n2)c1 | 16.8 µM
CCCC(=O)c1ccc(N2CCCCCC2)c(F)c1 | 95.6 µM
CCOC(=O)c1c(-c2cccs2)csc1NC(=O)CN1CC(C)OC(C)C1 (stereo not given) | 24.8 µM
CCOc1ccc2[nH]c3c(N4CCN(c5ccccn5)CC4)ncnc3c2c1 | 12.2 µM
O=C(C1CCCCC1)N1CCC(c2nc3c(nnn3Cc3c(F)cccc3Cl)c(=O)[nH]2)CC1 | 18.2 µM
COc1ccc(S(=O)(=O)C(C#N)c2nc3ccccc3nc2N2CCCC(C)C2)cc1 (stereo not given) | 6.97 µM
O=C(Nc1nccs1)C(NS(=O)(=O)c1ccc(Br)s1)c1ccccc1 (stereo not given) | 12.8 µM
O=C(Nc1nc(-c2ccccn2)cs1)c1ccc(Cl)s1 | 0.13 µM
Cc1c(C(=O)OC2CCCC2C)[nH]c2c1C(=O)CCC2 (stereo not given) | 0.38 µM
CC1=CC(C)(C)N2C(=O)C3(C(C#N)=C(N)Oc4cc(O)ccc43)c3cccc1c32 (stereo not given) | 4.14 µM

Compound | IC50
COc1ccc(S(=O)(=O)Nc2ccccc2C(=O)NCc2ccco2)cc1Br | 9.63 µM
COc1ccc(S(=O)(=O)N(Cc2cccs2)C2CCCC2)cc1 | 8.13 µM
Cc1ccc(Cl)cc1N1CCN(C(=O)c2ccc(NS(=O)(=O)c3c(C)noc3C)cc2)CC1 | 29.4 µM
N#Cc1ccc(CSc2nnc(-c3cccs3)n2-c2ccccc2)cc1 | 15.6 µM
CCc1nc2ccccc2c(=O)n1NC(=O)c1c(O)c2ccccc2[nH]c1=O | 5.7 µM
CC(C)c1ccc(-c2nnn(Cc3nc4ccccc4s3)n2)cc1 | 22.8 µM
CCOC(=O)C1CCN(C(c2cccnc2)c2c(NC(=O)c3ccco3)sc(C)c2C)CC1 (stereo not given) | 13.6 µM
COC(=O)c1cc(C(=O)CSc2nc(C)cc(C)n2)ccc1O | 4.31 µM
CCOC(=O)c1cnc(-n2cc(C)cn2)nc1Nc1ccccc1OCC | 16 µM
CCCCCCn1c2c(c(=N)c3c1CCC3)CCC2 | 10.2 µM
O=C1c2[nH]nc(-c3ccccc3O)c2C(c2ccccc2)N1Cc1ccco1 (stereo not given) | 2.45 µM
Cc1nc(N2CCN(Cc3ccccc3)CC2)nc2c1C(=O)CC(c1ccco1)C2 (stereo not given) | 10.6 µM
CCCCOn1c(C)c(C(=O)OCC)c2c3nonc3ccc21 | 18.4 µM
Cc1nc2nc(COc3ccccc3)[nH]n2c(=O)c1Cc1ccccc1 | 1.32 µM
Cc1n[nH]c(C)c1S(=O)(=O)N(CC(=O)Nc1ccc2c(c1)OCCO2)c1ccc(C(C)C)cc1 | 19.3 µM
Cc1nn(-c2ccccc2)c2sc(-c3n[nH]c(=S)o3)cc12 | 4.43 µM
CCCc1ccc(Oc2cn[nH]c2-c2ccc(O)c(C)c2O)cc1 | 1.84 µM
CSc1ncc(Cl)c(C(=O)C(C#N)c2nc3c(C)cc(C)cc3c(=O)[nH]2)n1 (stereo not given) | 3.28 µM
CC1CCCN(S(=O)(=O)c2ccc(NC(=O)Cn3nnc(-c4ccccc4F)n3)cc2)C1 (stereo not given) | 26.6 µM
O=C(N1CCN(c2ccccn2)CC1)N1c2ccccc2Sc2ccccc21 | 19.4 µM
O=C(Nc1scc(-c2cccs2)c1C(=O)O)c1cccs1 | 10.5 µM
CCOC(=O)c1ccc(-n2[nH]c(-c3ccccc3)cc2=O)cc1 | 8.26 µM

Compound | IC50
c1ccc(Cn2nnnc2C(c2cccs2)N2CCCCCC2)cc1 (stereo not given) | 9.47 µM
COc1ccc(-c2cc(C(=O)N3CCc4ccccc4C3)no2)cc1OC | 16.6 µM
COc1ccc(-n2c(COc3ccccc3)nnc2SCc2ccc(C#N)cc2)cc1 | 14.2 µM
CCCCCSc1nnc(-c2cc(Br)ccc2N)c(=O)[nH]1 | 5.1 µM
CCn1c(C(=O)OC)cc2c1ccn2-c1ccc(F)cc1 | 17.2 µM
Cc1cccc(-n2ncc3c(NCc4ccc5c(c4)OCO5)ncnc32)c1 | 8.94 µM
COc1ccc2[nH]c3c(=O)n(CCCCC(=O)NCCN4CCCC4)c(=S)[nH]c3c2c1 | 17.4 µM
CCCSc1oc(-c2ccco2)nc1S(=O)(=O)c1ccccc1 | 9.73 µM
Cc1ccc2[nH]c(=O)c(CN(Cc3nnnn3Cc3ccccc3)C3CCCC3)cc2c1 | 53.3 µM
Cc1cccc(N2CCN(C(=O)c3cn(C)c(=O)c4c3c3ccccc3n4C)CC2)c1C | 16 µM
Cc1cc(Nc2ccccc2)n(-c2nc3ccccc3[nH]2)n1 | 4.9 µM
COC(=O)c1[nH]c2ccccc2c1NC(=O)CN1CCN(c2cccc(OC)c2)C(C)C1 (stereo not given) | 18.6 µM
CCCOc1ccc(C2C(C(=O)c3ccc(C)o3)=C(O)C(=O)N2Cc2cccnc2)cc1 (stereo not given) | 36.1 µM
Clc1ccc(OCc2nn3c(C4CCCCC4)nnc3s2)cc1 | 9.82 µM
CCn1cc(Br)c(C(=O)Nc2ccc(C(=O)OC(C)C)cc2)n1 | 12.3 µM
CN(Cc1ccccc1)C(=O)CSc1nc2ccccc2c(=O)n1Cc1ccco1 | 10.7 µM
CCOC(=O)c1cc2oc(C)cc2n1CC(=O)OC1CCCCC1 | 17.6 µM
CCCn1c(SCC(=O)Nc2ccccc2N2CCCCC2)nc2c1c(=O)n(C)c(=O)n2C | 11.7 µM
CCCc1cc(C(=O)N2CCN(c3ccccc3C)CC2)cs1 | 8.52 µM
O=C(OC1CCCCC1)c1ccc(NC(=O)c2ccco2)cc1 | 6.09 µM
COC(=O)c1cc(CSc2nc3ccc(C)cc3[nH]2)oc1C | 13.8 µM
COc1ccc2c(c1)sc1nc(-c3ccccc3)cn12 | 12.2 µM

Compound | IC50
O=C(Nc1ccc2nc(-c3cccs3)[nH]c2c1)c1ccco1 | 82.7 µM
CCn1c(SCC(=O)Nc2nc(-c3ccc(C)cc3)cs2)nnc1-c1ccccc1O | 4.11 µM
N#Cc1nc(COc2ccccc2)oc1N1CCN(Cc2ccccc2)CC1 | 14.3 µM
COc1ccc(OC)c(S(=O)(=O)n2cnc3cc(C)c(C)cc32)c1 | 11.4 µM
O=c1n(Cc2ccccc2)c2cc(Cl)cnc2n1Cc1ccccc1 | 10.2 µM
COc1ccc(-c2nc(-c3cccs3)c(-c3cccs3)[nH]2)cc1O | 6.09 µM
Nc1nc(CN2CCN(c3cccc(Cl)c3)CC2)nc(N2CCCc3ccccc32)n1 | 4.27 µM
CCOC(=O)N1CCN(S(=O)(=O)c2ccc(OCC)c3ccccc23)CC1 | 14.2 µM
CCCCC(CC)CNC(=O)c1[nH]c(C)c(C(C)=O)c1C (stereo not given) | 1.28 µM
CCSCC1COC(c2cccn2Cc2ccc(C)cc2)=N1 (stereo not given) | 39.4 µM
Oc1ccccc1-c1nc(NCC2CCCO2)c2ccccc2n1 (stereo not given) | 90.8 µM
Cc1ccc(-n2c(C)cc(C3N=C(N)Nc4nc5ccccc5n43)c2C)c(C)c1 (stereo not given) | 6.62 µM
COc1ccc(NC(=O)c2cc(-c3cc(C)cc(C)c3O)n[nH]2)cc1Cl | 1.95 µM
CC(C)N1CCC2(CC1)N=C(c1ccc3c(c1)OCO3)CC(c1cc(Cl)ccc1O)N2 (stereo not given) | 9.86 µM
COc1ccc(C2(O)CC3CCC(C2)N3c2cc(C)nc(-c3ccccc3)n2)cc1 (stereo not given) | 11.7 µM
CCCCCn1c(SCCC(C)C)nc2c1c(=O)[nH]c(=O)n2C | 38 µM
Cc1noc(C)c1C(=O)Nc1sc(C)c(-c2ccccc2)c1C#N | 9.36 µM
Clc1ccc(OCc2nc(-c3ccccn3)n[nH]2)cc1 | 15.4 µM
O=C1[C@H]2[C@@H](C(=O)N1c1cc(Cl)cc(Cl)c1)[C@]1(C(=O)Nc3ccccc31)N1CCC[C@@H]21 | 10.1 µM
CCc1cc2c(N3CCN(c4ccccc4)CC3)ncnc2s1 | 13.6 µM
CC(C)c1ccc(-c2noc(C3CCCN(C(=O)c4ccc(F)cc4F)C3)n2)cc1 (stereo not given) | 17.9 µM
COc1ccc(OC)c(S(=O)(=O)N2CCN(c3c(C)cccc3C)CC2)c1 | 15.6 µM

Compound | IC50
Cc1sc(NC(=O)c2ccco2)c(CN2CCN(c3ccccn3)CC2)c1C | 9.55 µM
Cc1cc(=O)[nH]c(SCC(=O)Nc2nc(-c3ccccc3)cs2)n1 | 4.48 µM
O=C(c1noc2c1CCc1ccccc1-2)N1CCCc2ccccc21 | 12.2 µM
O=C(Nc1nc(-c2ccccn2)cs1)C1COc2ccccc2O1 (stereo not given) | 0.97 µM
CN(c1ccccc1C(=O)Nc1ccc(S(=O)(=O)N2CCCCC2)cc1)S(C)(=O)=O | 7.39 µM
COc1cccc(-c2cc(C(=O)N3CC4(C)CC3CC(C)(C)C4)no2)c1 (stereo not given) | 11 µM
Cc1cc(Nc2ccccc2)nc(-c2ccccc2O)n1 | 15.4 µM
O=C(c1ccco1)N1CCN(c2c(-c3ccccc3)c3cc(Cl)ccc3[nH]c2=O)CC1 | 24 µM
CCC1CCCCN1S(=O)(=O)c1ccc2c(c1)CCN2C(=O)C1CCC1 (stereo not given) | 14.7 µM
OCCn1c(-c2ccc3c(c2)OCO3)csc1=Nc1ccccc1 | 23.5 µM
COc1ccc(NC(=O)N(C2CCCCC2)C(C)c2ccco2)c(OC)c1 (stereo not given) | 15 µM
C/C(CCc1oc2ccccc2c1-c1ccc(C)o1)=N/O | 14.2 µM
CCOC(=O)c1ccc(NC(=O)CSc2nc(SC)ns2)cc1 | 9.73 µM
O=S(=O)(Nc1nc2ccccc2nc1NCc1ccco1)c1ccccc1 | 8.89 µM
CC(C)(C)n1c(O)c(C=Nc2ccc3c(c2)CCC3)c(=O)[nH]c1=O | 12.8 µM
Cc1[nH]c2ccccc2c1NC(=O)CN1CCN(c2cccc(C(F)(F)F)c2)CC1 | 12.5 µM
COc1cccc(N2CC(C(=O)Nc3ccc(C(=O)OC(C)C)cc3)CC2=O)c1 (stereo not given) | 15 µM
COc1ccc(-c2[nH]ncc2-c2ccc3c(c2)OCCO3)c(O)c1 | 15.9 µM
O=C(NCCCc1ccccc1)c1ccccc1O | 9.34 µM
CCOC(=O)C1CCN(C(=O)c2oc3ccc(S(=O)(=O)N4CCCCCC4)cc3c2C)CC1 | 21.6 µM
CCn1cc(C(=O)OCC(=O)OC2CC(C)CCC2C(C)C)c(=O)c2ccc(C)nc21 (stereo not given) | 7.52 µM
CCCCCn1c(N2CCC(Cc3ccccc3)CC2)nc2c1c(=O)[nH]c(=O)n2C | 6.18 µM
